Measured values: ChEMBL document CHEMBL4680093 (J Med Chem, 2016)

Legend:
[1] = In-vivo inhibition of 11beta-HSD1 activity in C57BL/6 mouse epididymal fat assessed as reduction in cortisone to-cortisol conversion at 10 mg/kg, po measured after 6 hrs by ELISA; assay type: functional; conditions: C57BL/6, Epididymal fat pad
In short: (§1)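 Male C57BL/6 mice dosed orally once at 3, 10 or 30 mg/kg in sterile water containing 0.5% methylcellulose and 1% Tween80, then sacrificed at 2 or 6 h. Liver and epididymal fat pads incubated ex vivo in culture medium containing cortisone. Cortisol formed was measured by ELISA and reported as % inhibition versus vehicle.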

[2] = In-vivo inhibition of 11beta-HSD1 activity in C57BL/6 mouse epididymal fat assessed as reduction in cortisone to-cortisol conversion at 30 mg/kg, po measured after 6 hrs by ELISA; assay type: functional; conditions: C57BL/6, Epididymal fat pad; in short: as §1
[3] = In-vivo inhibition of 11beta-HSD1 activity in C57BL/6 mouse epididymal fat assessed as reduction in cortisone to-cortisol conversion at 30 mg/kg, po measured after 2 hrs by ELISA; assay type: functional; conditions: C57BL/6, Epididymal fat pad; in short: as §1
[4] = In-vivo inhibition of 11beta-HSD1 activity in C57BL/6 mouse liver assessed as reduction in cortisone to-cortisol conversion at 30 mg/kg, po measured after 6 hrs by ELISA; assay type: functional; conditions: C57BL/6, Liver; in short: as §1
[5] = In-vivo inhibition of 11beta-HSD1 activity in C57BL/6 mouse liver assessed as reduction in cortisone to-cortisol conversion at 3 mg/kg, po measured after 2 hrs by ELISA; assay type: functional; conditions: C57BL/6, Liver; in short: as §1
[6] = In-vivo inhibition of 11beta-HSD1 activity in C57BL/6 mouse liver assessed as reduction in cortisone to-cortisol conversion at 30 mg/kg, po measured after 2 hrs by ELISA; assay type: functional; conditions: C57BL/6, Liver; in short: as §1
[7] = Unbound drug level in mouse plasma at 10 mg/kg, po measured after 2 hrs post dose; assay type: ADME, organism-based; conditions: in vivo
[8] = Protein binding in human plasma; assay type: ADME, cell-free; conditions: read-out: PPB
[9] = Drug level in mouse brain at 10 mg/kg, po measured after 2 hrs post dose; assay type: ADME, organism-based; conditions: in vivo
In short: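 C57BL/6 mice given a single oral 10 mg/kg dose in 0.5% methylcellulose plus 1% Tween80. Sacrifice at 2 h post-dose, with collection of brain, liver, adipose and plasma. Compound concentration expressed as nmol/g, along with tissue/plasma ratio.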

Cytochrome P450 2C9 = Cytochrome P450 2C9 (Homo sapiens, UniProt P11712); assay: Inhibition of CYP2C9 in pooled human liver microsomes using diclofenac as substrate in presence of NADPH incubated for 10 mins by LC-MS/MS analysis
Cytochrome P450 2C9, sequence (P11712 whole entry): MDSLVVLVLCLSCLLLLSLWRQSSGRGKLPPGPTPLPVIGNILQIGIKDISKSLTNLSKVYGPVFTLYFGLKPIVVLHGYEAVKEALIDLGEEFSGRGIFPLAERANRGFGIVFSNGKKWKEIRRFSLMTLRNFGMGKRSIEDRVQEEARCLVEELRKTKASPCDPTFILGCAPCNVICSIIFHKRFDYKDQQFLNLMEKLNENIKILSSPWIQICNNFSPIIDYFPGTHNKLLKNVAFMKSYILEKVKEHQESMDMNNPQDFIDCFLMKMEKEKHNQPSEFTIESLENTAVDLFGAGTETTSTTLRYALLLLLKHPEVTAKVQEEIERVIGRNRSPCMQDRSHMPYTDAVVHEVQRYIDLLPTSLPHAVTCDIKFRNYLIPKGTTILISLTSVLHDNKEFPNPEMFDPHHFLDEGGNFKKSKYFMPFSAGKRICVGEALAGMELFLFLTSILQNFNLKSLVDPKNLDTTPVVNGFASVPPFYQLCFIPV

Cytochrome P450 3A4 = Cytochrome P450 3A4 (Homo sapiens, UniProt P08684); assay: Inhibition of CYP3A4 in pooled human liver microsomes using midazolam as substrate in presence of NADPH incubated for 10 mins by LC-MS/MS analysis
Cytochrome P450 3A4, sequence (P08684 whole entry): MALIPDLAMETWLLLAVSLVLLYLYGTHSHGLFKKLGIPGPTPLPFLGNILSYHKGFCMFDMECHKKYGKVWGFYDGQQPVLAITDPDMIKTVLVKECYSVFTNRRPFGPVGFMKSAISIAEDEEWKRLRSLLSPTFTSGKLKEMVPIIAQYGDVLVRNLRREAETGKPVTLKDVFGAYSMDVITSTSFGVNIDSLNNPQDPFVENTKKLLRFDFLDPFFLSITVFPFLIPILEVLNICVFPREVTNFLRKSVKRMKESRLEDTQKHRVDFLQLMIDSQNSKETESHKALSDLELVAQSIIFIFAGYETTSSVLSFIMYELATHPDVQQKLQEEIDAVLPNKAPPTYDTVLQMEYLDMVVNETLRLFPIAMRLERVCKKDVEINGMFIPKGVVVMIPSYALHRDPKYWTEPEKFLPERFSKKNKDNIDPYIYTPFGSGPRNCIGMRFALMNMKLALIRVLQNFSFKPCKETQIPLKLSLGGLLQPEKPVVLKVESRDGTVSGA

[10] = Volume of distribution at steady state in dog at 0.5 mg/kg, iv; assay type: ADME, organism-based, Canis lupus familiaris; conditions: in vivo, read-out: Vdss
In short: (§2)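 Single-dose PK study. The iv dose was given in 10% hydroxypropyl-β-cyclodextrin and the oral dose in 0.5% methylcellulose/1% Tween80. Mouse and rat received 1 mg/kg iv and 5 mg/kg po. Dog received 0.5 mg/kg iv and 4 mg/kg po. CL, Vss, t1/2, AUC, Cmax, tmax and F were derived.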

[11] = AUC in dog at 0.5 mg/kg, iv; assay type: ADME, organism-based, Canis lupus familiaris; set-up: dose 0.5 mg/kg; conditions: in vivo
[12] = Cmax in mouse at 5 mg/kg, po; assay type: ADME, organism-based; set-up: route oral, dose 5 mg/kg; conditions: in vivo
[13] = Tmax in mouse at 5 mg/kg, po; assay type: ADME, organism-based; conditions: in vivo; in short: as §2
[14] = AUC in rat at 5 mg/kg, po; assay type: ADME, organism-based; set-up: dose 5 mg/kg; conditions: in vivo
Mus musculus [15] = assay: In-vivo inhibition of 11beta-HSD1 activity in C57BL/6 mouse liver assessed as reduction in cortisone to-cortisol conversion at 3 to 30 mg/kg, po measured after 2 to 6 hrs by ELISA; assay type: functional, organism-based; conditions: dose 3-30 mg/kg, time 2-6 hrs; in short: as §1
[16] = Toxicity in dog assessed as induction of abnormal changes in cardiovascular system up to 400 mg/kg, po; assay type: organism-based, Canis lupus familiaris; conditions: in vivo
In short: (§3)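 Dogs fitted with telemetry were given oral doses of up to 400 mg/kg. Cardiovascular and respiratory systems were monitored for abnormal changes.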

[17] = Toxicity in dog assessed as induction of abnormal changes in respiratory system up to 400 mg/kg, po; assay type: organism-based, Canis lupus familiaris; conditions: in vivo; in short: as §3
[18] = target: Voltage-gated inwardly rectifying potassium channel KCNH2 (Homo sapiens, UniProt Q12809); assay: Inhibition of human ERG expressed in CHO cells by whole-cell patch clamp assay; assay type: cell-based
Voltage-gated inwardly rectifying potassium channel KCNH2, sequence (Q12809 whole entry): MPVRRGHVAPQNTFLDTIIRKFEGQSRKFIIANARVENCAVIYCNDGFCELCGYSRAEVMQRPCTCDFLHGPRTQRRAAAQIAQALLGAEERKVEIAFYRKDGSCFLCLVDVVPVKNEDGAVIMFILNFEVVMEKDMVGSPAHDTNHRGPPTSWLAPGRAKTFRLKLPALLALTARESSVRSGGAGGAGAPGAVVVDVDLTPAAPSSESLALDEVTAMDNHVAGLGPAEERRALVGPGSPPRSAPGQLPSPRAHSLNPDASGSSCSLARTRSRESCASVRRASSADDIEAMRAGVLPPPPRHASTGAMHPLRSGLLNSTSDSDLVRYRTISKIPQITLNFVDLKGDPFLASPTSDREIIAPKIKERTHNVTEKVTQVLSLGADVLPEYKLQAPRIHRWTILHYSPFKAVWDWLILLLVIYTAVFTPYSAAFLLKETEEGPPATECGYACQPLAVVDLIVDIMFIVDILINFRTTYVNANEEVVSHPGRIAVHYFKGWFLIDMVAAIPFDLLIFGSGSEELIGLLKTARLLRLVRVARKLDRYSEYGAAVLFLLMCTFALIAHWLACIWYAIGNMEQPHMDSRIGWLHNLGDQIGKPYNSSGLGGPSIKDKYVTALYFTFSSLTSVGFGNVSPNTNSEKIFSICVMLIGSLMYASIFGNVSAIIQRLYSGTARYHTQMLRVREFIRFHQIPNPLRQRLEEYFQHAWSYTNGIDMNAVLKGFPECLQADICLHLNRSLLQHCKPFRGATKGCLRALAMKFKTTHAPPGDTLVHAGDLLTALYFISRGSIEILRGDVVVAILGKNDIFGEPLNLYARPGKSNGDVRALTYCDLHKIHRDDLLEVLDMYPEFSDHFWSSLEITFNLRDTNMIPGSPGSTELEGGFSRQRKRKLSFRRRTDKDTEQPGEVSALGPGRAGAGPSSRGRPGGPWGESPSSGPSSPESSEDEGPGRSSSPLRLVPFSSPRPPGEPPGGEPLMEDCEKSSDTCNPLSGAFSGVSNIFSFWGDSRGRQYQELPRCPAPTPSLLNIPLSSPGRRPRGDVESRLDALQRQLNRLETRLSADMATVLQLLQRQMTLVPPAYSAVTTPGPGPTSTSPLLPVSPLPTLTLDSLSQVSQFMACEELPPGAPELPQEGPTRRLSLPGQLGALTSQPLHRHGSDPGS
In short: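 hERG channels stably expressed in CHO cells were recorded by whole-cell patch clamp, and an IC50 was estimated.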

Erythrocyte = assay: Genotoxicity in mouse erythrocytes by micronucleus test; assay type: toxicity, cell-based
[19] = Toxicity in male dog during 4-week repeated once daily oral-dose toxicity study; set-up: species or system Canis lupus familiaris; conditions: in vivo, time 4 weeks
In short: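 Dogs of both sexes were dosed orally once daily for 4 weeks at 25, 100 and 400 mg/kg. Toxicity was assessed and the NOAEL determined.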

Mus musculus [20] = assay: Improvement in lipid profile in C57BL/6-Lep^ob (ob/ob) mouse assessed as LDL cholesterol level at 20 mg/kg, po dosed once daily for 25 days (reference value: 30.3 +/- 0.8 mg/dl); assay type: functional; conditions: time 25 day
Mus musculus [21] = assay: Improvement in lipid profile in C57BL/6-Lep^ob (ob/ob) mouse assessed as total cholesterol level at 20 mg/kg, po dosed once daily for 25 days (reference value: 286.6 +/- 6.3 mg/dl); assay type: functional; conditions: time 25 day
Mus musculus [22] = assay: Improvement in lipid profile in C57BL/6-Lep^ob (ob/ob) mouse assessed as triglyceride level at 20 mg/kg, po dosed once daily for 25 days (reference value: 90.9 +/- 5.5 mg/dl); assay type: functional; conditions: time 25 day
[23] = target: 11-beta-hydroxysteroid dehydrogenase 1 (Homo sapiens, UniProt P28845); assay: Inhibition of human 11beta-HSD1 expressed in HEK293 cells using cortisone by ELISA
11-beta-hydroxysteroid dehydrogenase 1, sequence (P28845 whole entry): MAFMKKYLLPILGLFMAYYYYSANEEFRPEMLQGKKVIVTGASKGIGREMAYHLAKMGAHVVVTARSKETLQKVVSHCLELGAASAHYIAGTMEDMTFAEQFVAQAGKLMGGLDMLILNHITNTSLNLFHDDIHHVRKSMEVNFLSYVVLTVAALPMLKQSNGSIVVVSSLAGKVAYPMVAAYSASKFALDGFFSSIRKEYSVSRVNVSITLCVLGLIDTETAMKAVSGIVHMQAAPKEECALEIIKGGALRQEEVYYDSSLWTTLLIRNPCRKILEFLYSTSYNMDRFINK

[24] = Reduction in nonfasting blood glucose level in C57BL/6-Lep^ob (ob/ob) mouse at 20 mg/kg, po dosed once daily for 25 days relative to control; set-up: scale not given: the % may be the effect or the level left; conditions: time 25 day
Mus musculus [25] = assay: Improvement in lipid profile in C57BL/6-Lep^ob (ob/ob) mouse assessed as triglyceride level at 20 mg/kg, po dosed once daily for 25 days co-treated with 300 mg/kg. po QD for 25 days metformin (reference value: 90.9 +/- 5.5 mg/dl); conditions: time 25 day
Mus musculus [26] = assay: Improvement in lipid profile in C57BL/6-Lep^ob (ob/ob) mouse assessed as total cholesterol level at 20 mg/kg, po dosed once daily for 25 days co-treated with 300 mg/kg. po QD for 25 days metformin (reference value: 286.6 +/- 6.3 mg/dl); conditions: time 25 day

Q: Which inhibition in vivo at 10 mg/kg [1] does the source give for `C[C@@H]1CN(c2ccc(S(C)(=O)=O)cc2F)CCN1c1nccc(C(=O)NC2C3CC4CC2CC(O)(C4)C3)n1` (some centres undefined) here?
A: 93%

Q: And the inhibition in vivo at 30 mg/kg [2]?
A: 93%

Q: And the inhibition in vivo at 30 mg/kg [3]?
A: 92%

Q: And the inhibition in vivo at 30 mg/kg [4]?
A: 92%

Q: And the inhibition in vivo at 3 mg/kg [5]?
A: 74%

Q: And the inhibition in vivo at 30 mg/kg [6]?
A: 91%

Q: What about the “Cp(f)” value [7] of the same compound?
A: 100 nM

Q: And the fraction unbound [8]?
A: 0.01

Q: And the Drug uptake [9]?
A: 0.41 nmol/g

Q: And the IC50 (Cytochrome P450 2C9)?
A: > 10 µM

Q: And the IC50 (Cytochrome P450 3A4)?
A: > 10 µM

Q: And the Vd [10]?
A: 2.4 L/kg

Q: And the AUC [11]?
A: 1470 ng·h/mL

Q: What about the Cmax [12] of the same compound?
A: 2210 ng/mL

Q: What about the Tmax [13] of the same compound?
A: 1 h

Q: What about the AUC [14] of the same compound?
A: 3390 ng·h/mL

Q: And the inhibition (Mus musculus [15])?
A: Dose-dependent effect

Q: What about the Activity [16] of the same compound?
A: Non-Toxic

Q: And the Activity [17]?
A: Non-Toxic

Q: And the IC50 [18]?
A: 8 µM

Q: And the Activity (Erythrocyte)?
A: Non-Toxic

Q: And the NOAEL at 672 h [19]?
A: 400 mg/kg

Q: What about the Activity (Mus musculus [20]) of the same compound?
A: 17.1 mg/dL

Q: What about the Activity (Mus musculus [21]) of the same compound?
A: 230.6 mg/dL

Q: What about the Activity (Mus musculus [22]) of the same compound?
A: 83.4 mg/dL

Q: And the IC50 [23]?
A: 0.0044 µM

Q: What about the Activity [24] of the same compound?
A: 26%

Q: What about the Activity (Mus musculus [25]) of the same compound?
A: 84.1 mg/dL

Q: And the Activity (Mus musculus [26])?
A: 235 mg/dL
